{"source": "ChEMBL document CHEMBL3124940", "about": "“Design, synthesis and biological evaluation of D-ring opened galantamine analogs as multifunctional anti-Alzheimer agents” (Eur J Med Chem, 2014)", "key": {"[1]": {"molecular_target": "Amyloid-beta precursor protein (Homo sapiens) (UniProt P05067)", "sequence (P05067 whole entry)": "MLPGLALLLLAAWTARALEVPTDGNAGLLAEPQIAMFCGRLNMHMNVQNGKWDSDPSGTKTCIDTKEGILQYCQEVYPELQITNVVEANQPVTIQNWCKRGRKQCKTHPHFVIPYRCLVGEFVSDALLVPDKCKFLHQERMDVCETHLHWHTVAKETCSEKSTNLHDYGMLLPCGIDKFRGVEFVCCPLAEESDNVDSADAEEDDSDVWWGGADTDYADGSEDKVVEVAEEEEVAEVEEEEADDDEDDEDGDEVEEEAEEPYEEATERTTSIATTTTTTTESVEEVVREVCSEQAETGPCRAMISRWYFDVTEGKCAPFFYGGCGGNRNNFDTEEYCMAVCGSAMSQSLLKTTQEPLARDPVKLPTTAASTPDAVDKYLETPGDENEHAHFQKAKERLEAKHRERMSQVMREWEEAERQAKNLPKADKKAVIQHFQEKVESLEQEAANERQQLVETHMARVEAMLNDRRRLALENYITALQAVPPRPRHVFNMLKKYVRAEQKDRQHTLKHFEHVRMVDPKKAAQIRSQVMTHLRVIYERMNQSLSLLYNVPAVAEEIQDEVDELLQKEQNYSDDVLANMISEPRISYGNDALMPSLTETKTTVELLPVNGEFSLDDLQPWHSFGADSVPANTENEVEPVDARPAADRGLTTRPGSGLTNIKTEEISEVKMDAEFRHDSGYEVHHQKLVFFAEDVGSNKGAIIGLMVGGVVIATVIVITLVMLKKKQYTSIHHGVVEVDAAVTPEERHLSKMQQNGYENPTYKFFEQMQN", "experiment": "Inhibition of amyloid beta (1 to 42) aggregation (unknown origin) at 50 uM after 1 hr by thioflavin T fluorescence assay relative to control", "how_it_was_run": "(§1)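 Aβ42 stock (200 µM in DMSO) centrifuged 12,000 rpm for 10 min; supernatant used. Compound (2 µL of 0.2–4.0 mM DMSO stock) and 2 µL Aβ42 stock added to 76 µL PBS pH 7.4, incubated 1 h at room temperature. 80 µL of 5 µM ThT in 50 mM glycine-NaOH pH 8.5 then added; fluorescence read at excitation 430 nm, emission 488 nm.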"}, "[2]": {"tested_on": "Rattus norvegicus", "experiment": "Toxicity in Wistar rat assessed as lipidperoxidation product level in brain at 1 umol/100 g body weight, ip by fluorometric analysis relative to control", "type": "organism-based", "conditions": "in vivo", "how_it_was_run": "(§2)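 Rats dosed i.p.; tissues taken after 24 h. For GSH/GSSG, tissue homogenized in 11 volumes of 0.2 M sodium phosphate (5 mM EDTA, pH 8.0) plus 4 volumes of 25% metaphosphoric acid and centrifuged 12 000 × g, 4 °C, 30 min; supernatant read photometrically (GSH) or fluorometrically (GSSG). Lipid peroxidation products measured as TBARS in 19-volume ice-cold saline homogenates, fluorometrically.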"}, "[3]": {"tested_on": "Rattus norvegicus", "experiment": "Antialzheimer activity in Wistar rat scopolamine-induced cognition impairment model assessed as decrease in amount of errors plus baits not found during exploration at 1 umol/100 g body weight, ip treated for 5 mins prior to scopolamine-challenge measured after 20 to 120 mins by eight-arm radial maze test", "type": "functional, organism-based", "how_it_was_run": "(§3)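 Female 60-day-old Wistar rats (Han:Wist) trained in an eight-arm radial maze to error-free trials under 60 s on three consecutive days; each animal served as its own control. Test agent given i.p. in saline 5 min before scopolamine (0.05 mg/100 g b. wt., i.p. in saline). Errors plus baits not found after 10 min, and total searching time, recorded before and 20, 60, 120 min after scopolamine; n = 14, mean ± SEM.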"}, "[4]": {"experiment": "Induction of nitric oxide release in PBS at 100 uM at pH 7.4 after 24 hrs by Griess method in presence of rat serum", "type": "physicochemical", "conditions": "pH 7.4, 24 h", "how_it_was_run": "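Test compound at 100 µM in phosphate buffer pH 7.4, alone or with 90 µL rat serum added, incubated 37 °C for 24 h. Griess reagent added, then 30 min at 37 °C with gentle shaking; absorbance read at 540 nm and blank-corrected. Nitrite quantified against an NaNO2 calibration curve and expressed as % of a theoretical 1 mol NO per mol nitrate; n = 3.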"}, "[5]": {"tested_on": "Rattus norvegicus", "experiment": "Toxicity in Wistar rat assessed as liver weight at 6 umol/100 g body weight, ip relative to control", "type": "organism-based", "conditions": "in vivo"}, "[6]": {"tested_on": "PC-12", "experiment": "Neuroprotective activity in rat PC12 cells assessed as decrease in amyloid beta (1 to 42)-induced cytotoxicity after 24 hrs by MTT assay", "type": "functional, cell-based", "how_it_was_run": "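PC12 cells in F-12 with 10% FBS at 37 °C, 5% CO2, plated at 2000 cells/well and grown 24 h. Compound added (final 0.008–10 µM, DMSO below 0.5%) with Aβ42 (final 5 µM), 24 h at 37 °C. Aβ42 prepared by HFIP treatment, dried, taken up to 100 µM in F-12 and held 4 °C for 24 h. MTT for 4 h, DMSO solubilization, read at 540 nm; reported as % of control, three independent trials, mean ± SEM.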"}, "[7]": {"tested_on": "Rattus norvegicus", "experiment": "Toxicity in Wistar rat assessed as kidney weight at 6 umol/100 g body weight, ip relative to control", "type": "organism-based", "conditions": "in vivo"}, "[8]": {"tested_on": "Rattus norvegicus", "experiment": "Toxicity in Wistar rat assessed as protein content in liver at 6 umol/100 g body weight, ip by Biuret method relative to control", "type": "organism-based", "conditions": "in vivo", "how_it_was_run": "(§4)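 Rats dosed i.p.; after 24 h, liver homogenized 1:3 w/v in 0.1 M sodium phosphate pH 7.4 and centrifuged at 9000 × g, 4 °C, 20 min. Supernatant protein determined by the Biuret method. Ethoxyresorufin-O-deethylation measured fluorometrically as resorufin formed.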"}, "[9]": {"tested_on": "Rattus norvegicus", "experiment": "Toxicity in Wistar rat assessed as lipidperoxidation product level in liver at 6 umol/100 g body weight, ip relative to control", "type": "organism-based", "conditions": "in vivo"}, "[10]": {"tested_on": "Rattus norvegicus", "experiment": "Antialzheimer activity in Wistar rat scopolamine-induced cognition impairment model assessed as total exploration time at 1 umol/100 g body weight, ip treated for 5 mins prior to scopolamine-challenge by eight-arm radial maze test relative to control", "type": "functional", "how_it_was_run": "as §3"}, "[11]": {"tested_on": "Rattus norvegicus", "experiment": "Toxicity in Wistar rat assessed as GSH level in kidney at 1 umol/100 g body weight, ip by fluorometric analysis relative to control", "type": "organism-based", "conditions": "in vivo"}, "[12]": {"molecular_target": "Amyloid-beta precursor protein (Homo sapiens) (UniProt P05067)", "experiment": "Inhibition of amyloid beta (1 to 42) aggregation (unknown origin) at 5 uM after 1 hr by thioflavin T fluorescence assay", "how_it_was_run": "as §1"}, "[13]": {"tested_on": "Rattus norvegicus", "experiment": "Toxicity in Wistar rat assessed as GSSG level in liver at 1 umol/100 g body weight, ip by fluorometric analysis relative to control", "type": "organism-based", "conditions": "in vivo", "how_it_was_run": "as §2"}, "[14]": {"tested_on": "Rattus norvegicus", "experiment": "Toxicity in Wistar rat assessed as protein content in liver at 1 umol/100 g body weight, ip by Biuret method relative to control", "type": "organism-based", "conditions": "in vivo", "how_it_was_run": "as §4"}, "[15]": {"molecular_target": "Amyloid-beta precursor protein (Homo sapiens) (UniProt P05067)", "experiment": "Inhibition of amyloid beta (1 to 42) aggregation (unknown origin) at 100 uM after 1 hr by thioflavin T fluorescence assay relative to control", "how_it_was_run": "as §1"}, "[16]": {"tested_on": "Rattus norvegicus", "experiment": "Toxicity in Wistar rat assessed as kidney weight at 1 umol/100 g body weight, ip relative to control", "type": "organism-based", "conditions": "in vivo"}, "[17]": {"tested_on": "Rattus norvegicus", "experiment": "Toxicity in Wistar rat assessed as lipidperoxidation product level in kidney at 1 umol/100 g body weight, ip by fluorometric analysis relative to control", "type": "organism-based", "conditions": "in vivo", "how_it_was_run": "as §2"}, "[18]": {"tested_on": "Rattus norvegicus", "experiment": "Toxicity in Wistar rat assessed as GSSG level in brain at 6 umol/100 g body weight, ip by fluorometric analysis relative to control", "type": "organism-based", "conditions": "in vivo", "how_it_was_run": "as §2"}, "[19]": {"tested_on": "Rattus norvegicus", "experiment": "Toxicity in Wistar rat assessed as ethoxyresorufin-O-deethylation activity in liver measured as resorufin level at 1 umol/100 g body weight, ip by fluorometric analysis relative to control", "type": "organism-based", "conditions": "in vivo", "how_it_was_run": "as §4"}, "[20]": {"tested_on": "Rattus norvegicus", "experiment": "Toxicity in Wistar rat assessed as change in movement at 1 umol/100 g body weight, ip", "type": "organism-based", "conditions": "in vivo"}, "[21]": {"tested_on": "Rattus norvegicus", "experiment": "Toxicity in Wistar rat assessed as GSH level in kidney at 6 umol/100 g body weight, ip by fluorometric analysis relative to control", "type": "organism-based", "conditions": "in vivo"}, "[22]": {"tested_on": "Rattus norvegicus", "experiment": "Toxicity in Wistar rat assessed as body weight at 6 umol/100 g body weight, ip relative to control", "type": "organism-based", "conditions": "in vivo"}, "[23]": {"tested_on": "Rattus norvegicus", "experiment": "Toxicity in Wistar rat assessed as GSH level in brain at 6 umol/100 g body weight, ip by fluorometric analysis relative to control", "type": "organism-based", "conditions": "in vivo"}, "[24]": {"tested_on": "Rattus norvegicus", "experiment": "Toxicity in Wistar rat assessed as ethoxycoumarin-O-deethylation activity in liver measured as 7-hydroxycoumarin level at 1 umol/100 g body weight, ip by fluorometric analysis relative to control", "type": "organism-based", "conditions": "in vivo"}, "[25]": {"tested_on": "Rattus norvegicus", "experiment": "Toxicity in Wistar rat assessed as GSSG level in kidney at 1 umol/100 g body weight, ip by fluorometric analysis relative to control", "type": "organism-based", "conditions": "in vivo", "how_it_was_run": "as §2"}, "[26]": {"tested_on": "Rattus norvegicus", "experiment": "Toxicity in Wistar rat assessed as ethylmorphine-N-demethylation activity in liver measured as formaldehyde level at 1 umol/100 g body weight, ip by photometric analysis relative to control", "type": "organism-based", "conditions": "in vivo"}, "[27]": {"tested_on": "Rattus norvegicus", "experiment": "Toxicity in Wistar rat assessed as GSSG level in liver at 6 umol/100 g body weight, ip by fluorometric analysis relative to control", "type": "organism-based", "conditions": "in vivo", "how_it_was_run": "as §2"}}, "note": "Active and inactive are the calls of the source. No cut-off for these calls is given here."}
{"molecule": "COc1ccc2c(c1)oc1cccc(CN(C(=O)CCO[N+](=O)[O-])C(C)C)c12", "values": [{"measurement": "inhibition", "setting": "[1]", "value": 19, "unit": "%"}, {"measurement": "Activity", "setting": "[2]", "value": 160, "unit": "nmol/g"}, {"measurement": "Activity", "setting": "[3]", "value": "Active"}, {"measurement": "Activity", "setting": "[4]", "value": "Active"}, {"measurement": "Activity", "setting": "[5]", "value": 8, "unit": "g"}, {"measurement": "Activity", "setting": "[6]", "value": "Dose-dependent effect"}, {"measurement": "Activity", "setting": "[7]", "value": 0.84, "unit": "g"}, {"measurement": "Activity", "setting": "[8]", "value": 64.7, "unit": "mg/mL"}, {"measurement": "Activity", "setting": "[9]", "value": 63.9, "unit": "nmol/g"}, {"measurement": "Time", "setting": "[10]", "value": 175, "unit": "s"}, {"measurement": "Activity", "setting": "[11]", "value": 1462, "unit": "µg/g"}, {"measurement": "inhibition", "setting": "[12]", "value": "inactive"}, {"measurement": "Activity", "setting": "[13]", "value": 411, "unit": "µg/g"}, {"measurement": "Activity", "setting": "[14]", "value": 66.4, "unit": "mg/mL"}, {"measurement": "inhibition", "setting": "[15]", "value": 25, "unit": "%"}, {"measurement": "Activity", "setting": "[16]", "value": 0.93, "unit": "g"}, {"measurement": "Activity", "setting": "[17]", "value": 93.2, "unit": "nmol/g"}, {"measurement": "Activity", "setting": "[18]", "value": 79.1, "unit": "µg/g"}, {"measurement": "Activity", "setting": "[19]", "value": 114, "unit": "pmol/mg/min"}, {"measurement": "Activity", "setting": "[20]", "value": "Non-toxic"}, {"measurement": "Activity", "setting": "[21]", "value": 1483, "unit": "µg/g"}, {"measurement": "Activity", "setting": "[22]", "value": 259, "unit": "g"}, {"measurement": "Activity", "setting": "[23]", "value": 672, "unit": "µg/g"}, {"measurement": "Activity", "setting": "[24]", "value": 187, "unit": "pmol/mg/min"}, {"measurement": "Activity", "setting": "[25]", "value": 161, "unit": "µg/g"}, {"measurement": "Activity", "setting": "[26]", "value": 0.48, "unit": "nmol/mg/min"}, {"measurement": "Activity", "setting": "[27]", "value": 418, "unit": "µg/g"}]}
